Where only a bound is given, the exact number is not on record here.

Test [1] has as its target T1, Mineralocorticoid receptor (Homo sapiens, UniProt P08235).
T1 sequence (P08235 whole entry): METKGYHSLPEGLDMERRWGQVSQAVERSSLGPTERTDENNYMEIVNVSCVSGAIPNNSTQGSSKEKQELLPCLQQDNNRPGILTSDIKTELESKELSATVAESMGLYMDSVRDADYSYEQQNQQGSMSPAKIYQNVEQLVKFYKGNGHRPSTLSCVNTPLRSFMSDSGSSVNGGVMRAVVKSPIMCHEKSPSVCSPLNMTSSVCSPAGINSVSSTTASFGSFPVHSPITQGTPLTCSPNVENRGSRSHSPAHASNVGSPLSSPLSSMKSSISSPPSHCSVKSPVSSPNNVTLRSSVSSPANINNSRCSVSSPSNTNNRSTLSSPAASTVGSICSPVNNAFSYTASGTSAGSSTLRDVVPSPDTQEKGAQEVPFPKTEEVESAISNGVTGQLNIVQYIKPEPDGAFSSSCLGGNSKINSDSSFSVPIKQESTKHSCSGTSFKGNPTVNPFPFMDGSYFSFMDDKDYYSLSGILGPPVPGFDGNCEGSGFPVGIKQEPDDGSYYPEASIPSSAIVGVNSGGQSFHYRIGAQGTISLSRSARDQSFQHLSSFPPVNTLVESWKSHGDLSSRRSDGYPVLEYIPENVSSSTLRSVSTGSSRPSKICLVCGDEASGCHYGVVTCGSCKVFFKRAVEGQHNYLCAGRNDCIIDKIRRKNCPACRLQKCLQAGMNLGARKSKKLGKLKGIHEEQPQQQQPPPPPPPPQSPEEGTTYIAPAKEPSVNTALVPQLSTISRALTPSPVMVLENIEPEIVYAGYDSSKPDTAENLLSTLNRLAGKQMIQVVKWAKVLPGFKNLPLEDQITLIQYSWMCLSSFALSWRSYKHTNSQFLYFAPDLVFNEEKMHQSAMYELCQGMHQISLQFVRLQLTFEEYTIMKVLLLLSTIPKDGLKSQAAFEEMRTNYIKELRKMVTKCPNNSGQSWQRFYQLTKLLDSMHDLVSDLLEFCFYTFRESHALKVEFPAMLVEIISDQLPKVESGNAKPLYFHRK
The experiment in a line: Displacement of [3H]-Aldosterone from human MR expressed in 293 cells after 16 hrs by scintillation counting. The test is classed as cell-based, HEK293. The essentials: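 Cytosolic protein (0.75-1.5 mg/mL) from FreeStyle 293 cells transiently transfected with human MR was incubated for 16 h at 4 °C with 10 nM [3H]-aldosterone and serially diluted compound in TEGM buffer (Tris pH 7.2, EDTA, glycerol, DTT, molybdate, protease inhibitors). Free ligand was removed with dextran/gelatin-coated charcoal and the supernatant counted. Nonspecific binding used 100 µM cold aldosterone. Duplicates; IC50 from curve fit.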

The target of another test is T2, Glucocorticoid receptor (Homo sapiens, UniProt P04150).
T2 sequence (P04150 whole entry): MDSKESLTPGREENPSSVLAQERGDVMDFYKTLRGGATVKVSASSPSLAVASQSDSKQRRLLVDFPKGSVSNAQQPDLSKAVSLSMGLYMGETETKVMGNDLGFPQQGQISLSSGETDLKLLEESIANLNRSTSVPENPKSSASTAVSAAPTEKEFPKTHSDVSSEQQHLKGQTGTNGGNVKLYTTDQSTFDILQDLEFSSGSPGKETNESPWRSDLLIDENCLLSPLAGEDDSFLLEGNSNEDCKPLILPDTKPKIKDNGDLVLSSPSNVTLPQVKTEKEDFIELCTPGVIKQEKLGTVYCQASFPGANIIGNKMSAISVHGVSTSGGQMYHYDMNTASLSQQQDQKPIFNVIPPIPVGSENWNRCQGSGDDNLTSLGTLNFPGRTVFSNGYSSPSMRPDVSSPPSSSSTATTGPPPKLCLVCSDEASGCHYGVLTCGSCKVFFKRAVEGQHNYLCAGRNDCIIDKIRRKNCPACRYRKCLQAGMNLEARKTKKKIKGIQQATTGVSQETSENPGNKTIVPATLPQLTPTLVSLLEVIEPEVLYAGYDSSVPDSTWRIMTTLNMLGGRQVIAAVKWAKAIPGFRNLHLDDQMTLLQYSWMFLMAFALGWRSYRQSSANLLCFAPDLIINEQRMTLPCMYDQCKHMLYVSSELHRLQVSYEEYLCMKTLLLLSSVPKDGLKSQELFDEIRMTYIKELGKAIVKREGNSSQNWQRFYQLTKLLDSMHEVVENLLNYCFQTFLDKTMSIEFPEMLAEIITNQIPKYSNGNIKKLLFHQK
Put plainly: Displacement of [3H]-Dexamethasone human GR expressed in 293 cells after 16 hrs by scintillation counting. It counts as cell-based, HEK293. The essentials:
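These followed the MR cytosolic binding protocol (transfected 293 cells, TEGM buffer pH 7.2, 16 h at 4 °C, charcoal separation, scintillation counting of supernatant). The ligand was [3H]-dexamethasone for GR and [3H]-testosterone for AR. Concentrations were run in duplicate; IC50 taken as the mean of duplicate experiments from concentration-response curves.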
In general terms: Displacement assays read how much labelled ligand stays bound in the presence of the test substance.

In the case of `CC1C(c2ccc3c(c2)NC(=O)CO3)=C(c2ccc(F)cc2)C(=O)N1C1CC1` (stereo unspecified), the IC50 (in general, the midpoint of a concentration-inhibition curve) in test [1] came to 68 nM; on Glucocorticoid receptor it was 2200 nM.
Take `Cc1cc(F)ccc1C1=C(c2ccc3c(c2)NC(=O)CO3)COC1=O`: the values for the IC50 (in test [1]; on Glucocorticoid receptor) were 750 nM and above 10000 nM, respectively.
The matching figures for `O=C1COc2ccc(C3=C(c4ccc(F)cc4)C(=O)OC3)cc2N1`: 500 nM and above 10000 nM.
The matching figures for `CC1(C)OC(=O)C(c2ccc(F)cc2)=C1c1ccc2c(c1)NC(=O)CO2`: 1200 nM and 4700 nM.
Taken in the same sequence, the figures for `CC1NC(=O)C(c2ccc(F)cc2)=C1c1cc(F)c2c(c1)NC(=O)CO2` (stereo unspecified) were 92 nM and 5000 nM.
On to `Cc1cc(C2=C(c3ccc(F)cc3)C(=O)NC2C)cc2c1OCC(=O)N2` (stereo unspecified), for which the concentration for half-maximal inhibition (IC50) came out at 43 nM in test [1] and 4900 nM on Glucocorticoid receptor.
Taken in the same sequence, the figures for `CC1NC(=O)C(c2ccc(F)cc2)=C1c1cc(Cl)c2c(c1)NC(=O)CO2` (stereo unspecified) were 23 nM and 1100 nM.
Taken in the same sequence, the figures for `CC1NC(=O)C(c2ccc(F)cc2)=C1c1ccc2c(c1)NC(=O)CO2` (stereo unspecified) were 94 nM and 9100 nM.
As for `CC1(F)OC(=O)C(c2ccc(F)cc2)=C1c1ccc2c(c1)NC(=O)CO2` (stereo unspecified), the values for the IC50 (in test [1]; on Glucocorticoid receptor) were 550 nM and above 10000 nM, respectively.
Regarding `CC1C(c2ccc3c(c2)NC(=O)CO3)=C(c2ccc(F)cc2)C(=O)N1C` (stereo unspecified), the IC50 in test [1] was 170 nM; at Glucocorticoid receptor, 2100 nM.
The matching figures for `CC1C(c2ccc3c(c2)NC(=O)CO3)=C(c2ccc(F)cc2)C(=O)N1CCO` (stereo unspecified): 1600 nM and above 10000 nM.
Taken in the same sequence, the figures for `CCC1OC(=O)C(c2ccc(F)cc2)=C1c1ccc2c(c1)NC(=O)CO2` (stereo unspecified) were 1200 nM and 2000 nM.
The matching figures for `CCN1C(=O)C(c2ccc(F)cc2)=C(c2ccc3c(c2)NC(=O)CO3)C1C` (stereo unspecified): 33 nM and 1600 nM.

The values above are taken from ChEMBL document CHEMBL2417412, “Design, synthesis, and structure-activity relationships of dihydrofuran-2-one and dihydropyrrol-2-one derivatives as novel benzoxazin-3-one-based mineralocorticoid receptor antagonists” (Bioorg Med Chem, 2013).
